Experimental data reported in ChEMBL document CHEMBL4765399, “Design, synthesis, and biological evaluation of 5-((8-methoxy-2-methylquinolin-4-yl)amino)-1H-indole-2-carbohydrazide derivatives as novel Nur77 modulators” (Eur J Med Chem, 2020).
pIC50: −log10 of the molar value.

How the values were obtained:
[1] = tested on: HepG2; test: Antiproliferative activity against human HepG2 cells assessed as reduction in cell viability incubated for 48 hrs by MTT assay; assay type: functional, cell-based; settings: HepG2, 48 h
Outline: (§1)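 MTT assay after 48 h exposure at six concentrations, range chosen by cytotoxicity. Inhibition = (ODcontrol − ODtest)/ODcontrol × 100%; IC50 is the concentration halving OD versus untreated cells. Means ± SD of three independent determinations. HepG2 and SMMC-7721 grown in DMEM, QGY-7703 and LO2 in RPMI 1640, with 10% FBS at 37 °C.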

[2] = tested on: QGY-7703; test: Antiproliferative activity against human QGY-7703 cells assessed as reduction in cell viability incubated for 48 hrs by MTT assay; assay type: functional, cell-based; settings: QGY-7703, 48 h; outline: as §1
[3] = tested on: SMMC-7721; test: Antiproliferative activity against human SMMC-7721 cells assessed as reduction in cell viability incubated for 48 hrs by MTT assay; assay type: functional, cell-based; settings: SMMC-7721, 48 h; outline: as §1
[4] = tested on: L02; test: Cytotoxicity against human L02 cells assessed as reduction in cell viability incubated for 48 hrs by MTT assay; assay type: cell-based; settings: L02, 48 h; outline: as §1
[5] = molecular target: Nuclear receptor subfamily 4immunitygroup A member 1 (Homo sapiens, UniProt P22736); test: Binding affinity to Nur77 ligand binding domain (unknown origin) at 10 uM by surface plasmon resonance analysis; settings: filed as modulator
Nuclear receptor subfamily 4immunitygroup A member 1, sequence (P22736 whole entry, the tested form may be a part): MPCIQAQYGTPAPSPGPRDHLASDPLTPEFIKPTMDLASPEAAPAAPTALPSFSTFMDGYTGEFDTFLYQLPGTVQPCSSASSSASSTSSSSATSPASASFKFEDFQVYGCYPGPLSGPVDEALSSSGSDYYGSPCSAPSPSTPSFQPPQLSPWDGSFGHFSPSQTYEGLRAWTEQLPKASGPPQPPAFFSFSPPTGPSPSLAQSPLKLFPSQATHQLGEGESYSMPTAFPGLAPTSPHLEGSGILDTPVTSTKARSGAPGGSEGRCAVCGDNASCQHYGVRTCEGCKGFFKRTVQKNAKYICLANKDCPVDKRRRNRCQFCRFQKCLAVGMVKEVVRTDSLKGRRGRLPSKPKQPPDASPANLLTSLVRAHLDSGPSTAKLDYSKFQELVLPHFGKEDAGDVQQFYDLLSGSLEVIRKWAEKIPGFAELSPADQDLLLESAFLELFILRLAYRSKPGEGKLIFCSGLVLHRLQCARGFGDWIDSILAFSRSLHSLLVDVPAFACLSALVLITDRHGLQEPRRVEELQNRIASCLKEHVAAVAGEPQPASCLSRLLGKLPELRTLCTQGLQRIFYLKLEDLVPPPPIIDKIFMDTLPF
Outline: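 Single-concentration SPR screen at 10.0 µM against Nur77-LBD; binding given as RU response.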

SMILES	pIC50 [1]	pIC50 [2]	pIC50 [3]	pIC50 [4]	Activity [5]
COc1cccc2c(Nc3ccc4[nH]c(C(=O)N/N=C/c5cccnc5)cc4c3)cc(C)nc12	< 4.70	< 4.70	< 4.70	< 4.70	
COc1ccc(/C=N/NC(=O)c2cc3cc(Nc4cc(C)nc5c(OC)cccc45)ccc3[nH]2)c(OC)c1OC	5.20	5.42	5.07	4.86	
COc1ccc(/C=N/NC(=O)c2cc3cc(Nc4cc(C)nc5c(OC)cccc45)ccc3[nH]2)cc1OC	< 4.70	< 4.70	< 4.70	< 4.70	
COc1cccc2c(Nc3ccc4[nH]c(C(=O)N/N=C/c5cc(C(C)(C)C)c(O)c(C(C)(C)C)c5)cc4c3)cc(C)nc12	5.13	5.40	< 4.70	5.45	
COc1cccc2c(Nc3ccc4[nH]c(C(=O)N/N=C/c5ccccc5Cl)cc4c3)cc(C)nc12	5.91	5.97	6.01	5.43	
COc1cccc2c(Nc3ccc4[nH]c(C(=O)N/N=C/c5ccc(C(F)(F)F)cc5C(F)(F)F)cc4c3)cc(C)nc12	< 4.70	< 4.70	< 4.70	< 4.70	
COc1ccccc1/C=N/NC(=O)c1cc2cc(Nc3cc(C)nc4c(OC)cccc34)ccc2[nH]1	5.68	5.47	5.34	5.29	
COc1ccc(/C=N/NC(=O)c2cc3cc(Nc4cc(C)nc5c(OC)cccc45)ccc3[nH]2)c(OC)c1	5.13	5.30	4.79	5.24	
COc1cccc2c(Nc3ccc4[nH]c(C(=O)N/N=C/c5ccc(C#N)cc5)cc4c3)cc(C)nc12	4.98	5.63	< 4.70	5.55	
COc1cccc2c(Nc3ccc4[nH]c(C(=O)N/N=C/c5ccc[nH]5)cc4c3)cc(C)nc12	< 4.70	< 4.70	< 4.70	< 4.70	
COc1cccc2c(Nc3ccc4[nH]c(C(=O)N/N=C/c5ccc(F)c(C(F)(F)F)c5)cc4c3)cc(C)nc12	5.66	5.61	< 4.70	< 4.70	
COc1cccc2c(Nc3ccc4[nH]c(C(=O)N/N=C/c5cc6ccccc6nc5Cl)cc4c3)cc(C)nc12	< 4.70	5.03	4.73	< 4.70	
COc1cc(/C=N/NC(=O)c2cc3cc(Nc4cc(C)nc5c(OC)cccc45)ccc3[nH]2)cc(OC)c1OC	< 4.70	< 4.70	< 4.70	< 4.70	
COc1cccc2c(Nc3ccc4[nH]c(C(=O)N/N=C/c5cccc(C)c5)cc4c3)cc(C)nc12	5.53	5.76	5.50	5.50	
COc1cccc2c(Nc3ccc4[nH]c(C(=O)N/N=C/c5ccccn5)cc4c3)cc(C)nc12	4.83	< 4.70	5.36	4.99	
COc1cccc2c(Nc3ccc4[nH]c(C(=O)N/N=C/c5ccccc5F)cc4c3)cc(C)nc12	5.91	5.27	5.86	5.61	
COc1cccc2c(Nc3ccc4[nH]c(C(=O)N/N=C/c5cc(C(F)(F)F)ccc5Br)cc4c3)cc(C)nc12	< 4.70	4.89	< 4.70	< 4.70	
COc1cc(/C=N/NC(=O)c2cc3cc(Nc4cc(C)nc5c(OC)cccc45)ccc3[nH]2)cc(OC)c1	< 4.70	< 4.70	< 4.70	< 4.70	

SMILES	pIC50 [1]	pIC50 [2]	pIC50 [3]	pIC50 [4]	Activity [5]
COc1cccc2c(Nc3ccc4[nH]c(C(=O)N/N=C/c5cccc(C(F)(F)F)c5)cc4c3)cc(C)nc12	5.38	5.27	< 4.70	4.87	
COc1ccc(/C=N/NC(=O)c2cc3cc(Nc4cc(C)nc5c(OC)cccc45)ccc3[nH]2)cc1C(F)(F)F	5.70	6.40	6.14	5.28	91 RU
COc1cccc2c(Nc3ccc4[nH]c(C(=O)N/N=C/c5cc(O)ccc5O)cc4c3)cc(C)nc12	< 4.70	< 4.70	< 4.70	< 4.70	
COc1cccc2c(Nc3ccc4[nH]c(C(=O)N/N=C/c5ccncc5)cc4c3)cc(C)nc12	< 4.70	< 4.70	< 4.70	< 4.70	
COc1cccc2c(Nc3ccc4[nH]c(C(=O)N/N=C/c5cccs5)cc4c3)cc(C)nc12	5.26	5.82	5.19	5.20	
CC1=C(O)C(=O)C=C2C1=CC=C1[C@@]2(C)CC[C@@]2(C)[C@@H]3C[C@](C)(C(=O)O)CC[C@]3(C)CC[C@]12C [CELASTROL]	5.89	5.61	5.97	5.71	
COc1cccc(OC)c1/C=N/NC(=O)c1cc2cc(Nc3cc(C)nc4c(OC)cccc34)ccc2[nH]1	5.12	< 4.70	4.93	5.14	
COc1cccc2c(Nc3ccc4[nH]c(C(=O)N/N=C/c5ccc(O)cc5)cc4c3)cc(C)nc12	< 4.70	4.85	< 4.70	5.03	
COc1cccc2c(Nc3ccc4[nH]c(C(=O)N/N=C/c5ccc(O)cc5O)cc4c3)cc(C)nc12	5.09	< 4.70	< 4.70	4.80	
COc1cccc2c(Nc3ccc4[nH]c(C(=O)N/N=C/c5ccc([N+](=O)[O-])cc5O)cc4c3)cc(C)nc12	< 4.70	< 4.70	< 4.70	< 4.70	
COc1ccc(/C=N/NC(=O)c2cc3cc(Nc4cc(C)nc5c(OC)cccc45)ccc3[nH]2)c2ccccc12	4.78	5.34	4.96	5.04	
COc1cccc2c(Nc3ccc4[nH]c(C(=O)N/N=C/c5ccnc6ccccc56)cc4c3)cc(C)nc12	< 4.70	4.81	< 4.70	< 4.70	
O=C(O)c1ccc2cc(-c3ccc(O)c(C45CC6CC(CC(C6)C4)C5)c3)ccc2c1 [O-DEMETHYLATED ADAPALENE]	5.53	5.62	5.28	5.00	
COc1ccc(/C=N/NC(=O)c2cc3cc(Nc4cc(C)nc5c(OC)cccc45)ccc3[nH]2)cc1	6.16	< 4.70	5.92	6.12	88.2 RU
COc1cccc(/C=N/NC(=O)c2cc3cc(Nc4cc(C)nc5c(OC)cccc45)ccc3[nH]2)c1OC	5.96	5.71	5.31	5.55	
COc1ccc(/C=N/NC(=O)c2cc3cc(Nc4cc(C)nc5c(OC)cccc45)ccc3[nH]2)cc1Br	< 4.70	5.72	< 4.70	5.92	
COc1ccc2[nH]c(C)c(/C=N/NC(=O)c3cc4cc(Nc5cc(C)nc6c(OC)cccc56)ccc4[nH]3)c2c1	5.18	4.85	< 4.70	< 4.70	
COc1cccc(/C=N/NC(=O)c2cc3cc(Nc4cc(C)nc5c(OC)cccc45)ccc3[nH]2)c1	< 4.70	< 4.70	5.76	5.01	
